Bioassay records as filed in PubChem.
Fh CTSL1 inh = Fasciola hepatica cathepsin L1 inhibitors, primary screen, counter-screen for PFM18AAP inhibitor project, biochemical, QFRET, fluorogenic peptide substrate. recombinant F. hepatica cathepsin L1, Z-Leu-Arg-MCA fluorescence. 300,000 tested, 0.49% active. inhibition, % at 5.96 µM;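 active means inhibition above the mean of all tested compounds plus 3 SD, set per screening campaign, cut at about 17% in these data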;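 further: 0% = plate median of test compound wells and 100% = 1 µM Z-Phe-Ala-diazomethylketone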
SUMO HTRF inh = inhibitors of in vitro SUMOylation cascade, primary screen, biochemical, HTRF, uHTS | 290,000 tested, 0.36% active | SUMO-conjugating enzyme UBC9 (Homo sapiens), P63279 | inhibition, % at 35 µM | HTRF SUMOylation assay, SAE1/SAE2 + UBC9; in the data active means inhibition above about 50%, passing the limit was not always enough
Target sequence (P63279 whole entry, looked up): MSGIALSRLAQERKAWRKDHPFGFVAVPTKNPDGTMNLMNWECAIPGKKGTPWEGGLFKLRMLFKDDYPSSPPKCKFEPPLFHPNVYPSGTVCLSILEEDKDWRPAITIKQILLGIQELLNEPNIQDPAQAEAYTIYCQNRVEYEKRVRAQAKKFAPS
pCIP destab = p/CIP-EGFP fusion destabilizers, primary screen, fluorescence, F442A cells; decrease of EGFP signal, % at 10 µM; 16 h; Q05BA5; 290,000 tested, 0.01% active;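 active means EGFP signal decrease of at least 30% at 10 µM or well 3 SD below plate mean, unless failing retest; inactive means the rest, including hits failing retest or dose response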
IMP-1 inh-1 = IMP-1 metallo-beta-lactamase inhibitors, primary screen, biochemical, epi-absorbance readout, Pseudomonas aeruginosa enzyme; metallo-beta-lactamase IMP-1 (Pseudomonas aeruginosa); purified IMP-1, nitrocefin hydrolysis, epi-absorbance fluorescence; inhibition, % at 5.6 µM; 290,000 tested, 0.45% active;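 active means inhibition above the mean plus 3 SD of all compounds in the same screening run, cut at about 4.5% in these data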;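 further: 0% = IMP-1 with DMSO and 100% = DMSO wells lacking enzyme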
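Material – recombinant IMP-1 enzyme, purified · Amount – IMP-1 0.2 nM before substrate addition · Medium – HEPES buffer pH 7.1 with ZnSO4 and Brij 35 · Timing – 25 °C, 15 min preincubation, 25 min reaction · Measured by – plate fluorescence quenching by hydrolysis product, ex 480/em 530 nm · Read-out – percent enzyme inhibition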
T cell HTS = modulators of CD8 T cell-vesicle binding, primary screen, mouse 2C CD8+ T cells, flow cytometry. response (vesicle binding), % at 7 µM. 330,000 tested, 0.068% active. AID 2052, 2009. 2C CD8+ T cell-vesicle binding; active compounds read low;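 active means response, share of CD8 T cells binding vesicles, and their 90th percentile fluorescence all below set limits, cut at about 80% in these data, passing the limit was not always enough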;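 further: values below 100% mean blocked vesicle binding to the CD8+ T cells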
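Assay system: 2C TCR transgenic mouse naive CD8+ T cells, MACS-purified | Read-out: CD8+ gate FL2 mean fluorescence as % of same-row positive control | Signal: High-throughput flow cytometry with anti-B7-1 and anti-CD8 staining | Timing: Binding step 1.5 h, 37 °C, antibody labelling 20 min, ice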
VIM-2 inhibitor = VIM-2 metallo-beta-lactamase inhibitors, primary screen, biochemical, epi-absorbance readout, Pseudomonas aeruginosa enzyme; inhibition, % at 5.6 µM; purified VIM-2, nitrocefin hydrolysis, epi-absorbance fluorescence; 290,000 tested, 0.89% active;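 active means inhibition above the mean of all tested compounds plus 3 SD, cutoff set per screening run, cut at about 7.5% in these data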;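 further: red hydrolysis product quenches plate fluorescence so inhibitors raise well fluorescence; 0% = enzyme with DMSO and 100% = DMSO without enzyme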
IMP-1 inh-2 = IMP-1 metallo-beta-lactamase inhibitors, confirmation, selectivity assay for selective VIM-2 inhibitor project, biochemical, epi-absorbance readout, triplicate; shares compounds with VIM-2 inhibitor; inhibition, % at 5.6 µM; purified IMP-1, nitrocefin hydrolysis, epi-absorbance fluorescence; 1,300 tested, under 10 active; call rule not given here;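 further: 0% = enzyme with vehicle and 100% = vehicle without enzyme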
VIM-2 FRET ctr = VIM-2 inhibitors in FRET format, confirmation, artefact control for selective VIM-2 inhibitor project, biochemical, epi-absorbance artifact exclusion; inhibition, % at 5.6 µM; shares compounds with VIM-2 inhibitor; purified VIM-2, CCF2 FRET substrate hydrolysis; 1,300 tested, 23% active;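 active means inhibition above the mean of all tested compounds plus 3 SD, cut at about 19% in these data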;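 further: 0% = VIM-2 plus DMSO and 100% = no enzyme wells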
TEM-1 inh = TEM-1 serine beta-lactamase inhibitors, counter-screen for VIM-2 inhibitor project, biochemical, epi-absorbance, HTS; inhibition, % at 5.6 µM; Purified TEM-1, nitrocefin hydrolysis, epi-absorbance fluorescence; shares compounds with VIM-2 inhibitor; 1,300 tested, 3% active;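 active means inhibition above that campaign's mean inhibition plus 3 SD, cut at about 0.46% in these data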;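 further: 0% = TEM-1 with DMSO and 100% = TEM-1 with 100 µM potassium clavulanate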
Target sequence (P62593 whole entry, looked up): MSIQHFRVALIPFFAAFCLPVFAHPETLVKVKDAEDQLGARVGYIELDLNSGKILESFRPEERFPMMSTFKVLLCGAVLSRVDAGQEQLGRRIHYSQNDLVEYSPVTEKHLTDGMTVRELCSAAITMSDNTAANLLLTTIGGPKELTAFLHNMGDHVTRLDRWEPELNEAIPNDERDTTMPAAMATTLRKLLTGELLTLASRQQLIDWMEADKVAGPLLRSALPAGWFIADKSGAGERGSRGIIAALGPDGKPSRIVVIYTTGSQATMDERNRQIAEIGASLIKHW
VIM-2 inh conf = VIM-2 metallo-beta-lactamase inhibitors, confirmation, biochemical, epi-absorbance, hits shared with IMP-1 screen; shares compounds with VIM-2 inhibitor; purified VIM-2, nitrocefin hydrolysis; inhibition, % at 5.6 µM; 1,300 tested, 96% active; AID 2187, 2009;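 active means inhibition of the VIM-2 beta-lactamase enzyme above about 11% from the earlier first-round screen, limit read from the data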;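 further: 0% = VIM-2 with DMSO and 100% = buffer wells without enzyme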
* = called active by the depositor; / = no result shown. In the library only some 1.9% were active in any assay of this set; here they are far more common.

SMILES	Fh CTSL1 inh	SUMO HTRF inh	pCIP destab	IMP-1 inh-1	T cell HTS	VIM-2 inhibitor	IMP-1 inh-2	VIM-2 FRET ctr	TEM-1 inh	VIM-2 inh conf
Cc1cccn2c(=O)c3cc(C(=O)NC4CCS(=O)(=O)C4)sc3nc12 (stereo not given)	2	26	-19	-4	584	15*	-3	0	-5	24*
CC(C)c1cc(C(=O)N2CCCC(N3CCN(c4ccc(F)cc4)CC3)C2)n(C)n1 (stereo not given)	/	-9	-7	-2	/	-2	/	/	/	/
COC(=O)c1ccccc1Nc1cc(C)nc2nc(C)nn12	1	4	-2	-1	250	13*	-3	2	-5	29*
Cc1cc(OCC(=O)N2CCC[C@@H]2C(=O)O)c2c(C)c(C)c(=O)oc2c1	0	30	-1	-3	555	27*	-3	51*	-5	33*
COc1ccc(S(=O)(=O)NCc2csc(C)n2)cc1OC	-3	7	-4	-3	254	-2	/	/	/	/
CCNC(=O)COc1cccc(C(=O)NCc2ccccc2)c1	1	21	-10	-4	248	1	/	/	/	/
CC(=O)c1ccc2c(c1)c(C#N)c1ccccc1[n+]2[O-]	/	32	-8	2	/	24*	-2	3	2.7*	28*
O=c1oc2cc(O[C@@H]3OC[C@@H](O)[C@H](O)[C@H]3O)ccc2c2ccccc12	-3	19	14	-2	198	16*	-2	-3	-5	28*
O=C(NN=C1CCCC1)c1cccs1	3	-13	-15	0	266	2	/	/	/	/
COc1cc(-c2nn3c(-c4ccccc4)nnc3s2)cc(OC)c1OC	4	-8	-7	-3	193	18*	-2	38*	-5	37*
Cc1ccccc1C(=O)c1cccn1CC(=O)NCc1ccccc1	-2	-9	2	-1	322	1	/	/	/	/
CC(=O)Nc1ccc(S(=O)(=O)N2CCC3(CC2)OCCO3)cc1	-2	-1	0	-3	320	-2	/	/	/	/
CN1CCN(CCNC(=O)c2cc3c(=O)n(C)c4ccccc4c3n2C)CC1	1	12	-4	2	97	21*	-2	5	-5	33*
Cc1cc(Cl)ccc1OCC(=O)NCCCn1ccnc1	-6	11	-10	-2	222	-8	/	/	/	/
C=CCN1C(=O)C(Cc2ccc(Br)cc2)S/C1=N\N=C\c1ccco1 (stereo not given)	0	-10	-8	-3	445	-2	/	/	/	/
COc1ccc(S(=O)(=O)NCCc2cn3nc(C)c(C)nc3n2)cc1	4	32	2	-5	585	-2	/	/	/	/
CCCCc1cc(=O)oc2c3c(cc(OCC(=O)N4CCC[C@H]4C(=O)O)c12)OC(C)(C)CC3	1	36	-6	-5	274	16*	-3	36*	-6	20*
COc1ccc(CN(C)C(=O)Cn2cnc3c(OCc4ccccc4)ncnc32)cc1OC	/	/	/	/	283	/	/	/	/	/
COc1ccc(CCn2c(=N)c(C(=O)NCC3CCCO3)cc3c(=O)n4ccccc4nc32)cc1OC (stereo not given)	2	1	8	-2	138	14*	-2	-1	-5	21*
